The source made the active and inactive calls. The rule behind the calls is not given here.
What was measured:
MCF7 [1] = experiment: Resistance factor, ratio of IC50 for drug-resistant […] human NCI/ADR cells expressing Pgp in absence of vinblastin to IC50 for drug-sensitive human MCF7 cells in presence of 50 nM vinblastin; type: functional
[2] = Cytotoxic activity against Pgp-deficient human MCF7/VP cells expressing MRP1 after 48 hrs by sulforhodamine B assay; type: functional, cell-based
Procedure, shortened: (§1)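 Cells plated at ~15% confluency and allowed 24 h to attach, then exposed to varying test concentrations for 48 h. Survival by SRB binding, reported as % decrease in binding versus ethanol solvent controls, mean of three wells. For NCI/ADR, exposure with 0 or 50 nM vinblastine; for MCF-7/VP, with 0 or 1 nM vincristine.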

MCF7 [3] = experiment: Cytotoxic activity against drug-sensitive Pgp-, MRP1-deficient human MCF7 cells after 48 hrs by sulforhodamine B assay; conditions: MCF7, 48 h
MCF7 [4] = experiment: Resistance factor, ratio of IC50 for Pgp-deficient human MCF7/VP cells expressing MRP1 in absence of vincristine to IC50 for drug sensitive human MCF7 cells in presence of 1 nM vincristine
[5] = Cytotoxic activity against drug-resistant […]-deficient human NCI/ADR cells expressing Pgp after 48 hrs by sulforhodamine B assay; type: functional, cell-based; conditions: NCI/ADR-RES; procedure, shortened: as §1
Bos taurus = species: Bos taurus; experiment: Effect on bovine brain microtubule depolymerization assessed as decrease in absorbance at wavelength 340 nm after 15 mins
Procedure, shortened: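 Bovine brain tubulin purified by three assembly/disassembly cycles followed by ion exchange. Tubulin at 2.5 mg/mL […] in 1 M glutamate, pH 6.6, with 4% DMSO, preincubated with compound at 0 °C for 15 min. 0.5 mM GTP then added and samples warmed to 37 °C. A340 monitored about 60 min.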

[6] = biological target: Multidrug resistance-associated protein 1 (Homo sapiens, UniProt P33527); experiment: Reversal of MRP1-mediated multidrug resistance in human MCF7/VP cells assessed as enhancement of cytotoxicity of vincristine after 48 hrs by sulforhodamine B assay; type: cell-based
Chain of Multidrug resistance-associated protein 1 (P33527 whole entry): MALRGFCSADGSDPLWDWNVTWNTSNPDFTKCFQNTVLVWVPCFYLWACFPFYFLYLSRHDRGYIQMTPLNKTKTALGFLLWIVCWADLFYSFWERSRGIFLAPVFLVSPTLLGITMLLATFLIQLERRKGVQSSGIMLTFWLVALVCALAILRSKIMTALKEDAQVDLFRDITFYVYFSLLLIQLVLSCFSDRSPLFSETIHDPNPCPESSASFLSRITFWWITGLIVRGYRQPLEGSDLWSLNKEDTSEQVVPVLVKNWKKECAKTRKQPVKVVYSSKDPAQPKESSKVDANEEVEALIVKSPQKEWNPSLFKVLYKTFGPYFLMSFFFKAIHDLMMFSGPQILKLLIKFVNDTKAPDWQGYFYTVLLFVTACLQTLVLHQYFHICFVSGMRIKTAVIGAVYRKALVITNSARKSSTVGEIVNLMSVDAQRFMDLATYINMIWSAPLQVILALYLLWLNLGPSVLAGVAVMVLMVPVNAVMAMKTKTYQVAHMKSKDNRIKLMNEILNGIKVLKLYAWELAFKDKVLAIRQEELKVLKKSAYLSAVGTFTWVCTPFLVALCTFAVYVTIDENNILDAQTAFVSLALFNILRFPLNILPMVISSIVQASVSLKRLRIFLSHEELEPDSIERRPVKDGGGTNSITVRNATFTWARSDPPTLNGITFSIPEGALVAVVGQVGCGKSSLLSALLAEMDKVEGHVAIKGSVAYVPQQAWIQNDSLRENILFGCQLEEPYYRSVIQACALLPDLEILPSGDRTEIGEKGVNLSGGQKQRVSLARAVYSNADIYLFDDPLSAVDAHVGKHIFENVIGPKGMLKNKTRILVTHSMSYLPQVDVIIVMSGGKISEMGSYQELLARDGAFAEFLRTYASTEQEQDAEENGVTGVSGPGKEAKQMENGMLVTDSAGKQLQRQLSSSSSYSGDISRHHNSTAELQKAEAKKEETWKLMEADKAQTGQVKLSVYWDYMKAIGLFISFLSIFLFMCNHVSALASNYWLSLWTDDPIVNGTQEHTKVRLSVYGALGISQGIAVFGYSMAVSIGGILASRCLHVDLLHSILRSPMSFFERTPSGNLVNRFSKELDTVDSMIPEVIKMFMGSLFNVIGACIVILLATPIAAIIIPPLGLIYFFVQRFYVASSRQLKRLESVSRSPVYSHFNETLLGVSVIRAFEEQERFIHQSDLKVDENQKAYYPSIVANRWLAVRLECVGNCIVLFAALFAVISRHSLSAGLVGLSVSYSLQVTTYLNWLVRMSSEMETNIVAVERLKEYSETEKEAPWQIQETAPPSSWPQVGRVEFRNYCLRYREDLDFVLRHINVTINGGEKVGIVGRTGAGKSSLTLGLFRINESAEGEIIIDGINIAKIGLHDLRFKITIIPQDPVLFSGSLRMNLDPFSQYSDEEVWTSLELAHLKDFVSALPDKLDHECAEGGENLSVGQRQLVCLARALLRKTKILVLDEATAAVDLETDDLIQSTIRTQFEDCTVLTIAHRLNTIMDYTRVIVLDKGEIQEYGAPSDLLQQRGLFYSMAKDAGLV
Procedure, shortened: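 MCF-7/VP cells plated at ~15% confluency and allowed 24 h to attach. […] Survival by SRB binding. MRP1 Antagonism Score = % survival without vincristine / % survival with vincristine.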

NCI/ADR = experiment: Reversal of Pgp-mediated multidrug resistance in human NCI/ADR cells assessed as enhancement of cytotoxicity of vinblastine after 48 hrs by sulforhodamine B assay; type: cell-based
Procedure, shortened: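 NCI/ADR cells plated at ~15% confluency and allowed 24 h to attach. […] Survival by SRB binding, each value the mean of three wells, with ethanol solvent controls. Pgp Antagonism Score = % survival without vinblastine / % survival with vinblastine.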

SMILES	Ratio IC50 (MCF7 [1])	IC50 [2] [µM]	IC50 (MCF7 [3]) [µM]	Ratio IC50 (MCF7 [4])	IC50 [5] [µM]	Activity (Bos taurus)	Activity [6]	Activity (NCI/ADR)
COc1cccc(OC)c1CCc1cn(Cc2ccccc2)c2nc(N)nc(C)c12	0.54	20	22	0.91	12	Active	Not Active	Active
COc1cc(OC)c(OC)cc1CCc1cn(Cc2ccccc2)c2nc(N)nc(C)c12	0.66	15	15	1	10	inactive	Not Active	inactive
COc1ccc(CCc2cn(Cc3ccccc3)c3nc(N)nc(C)c23)c(OC)c1OC	0.61	20	18	1.11	11	Active	Active	inactive
CC[C@]1(O)C[C@H]2CN(CCc3c([nH]c4ccccc34)[C@@](C(=O)OC)(c3cc4c(cc3OC)N(C=O)[C@H]3[C@@](O)(C(=O)OC)[C@H](OC(C)=O)[C@]5(CC)C=CCN6CC[C@]43[C@@H]65)C2)C1 [VINCRISTINE]	167	0.0093	–	15.5	100	Active	–	–
CC[C@]1(O)C[C@@H]2CN(CCc3c([nH]c4ccccc34)[C@@](C(=O)OC)(c3cc4c(cc3OC)N(C)[C@H]3[C@@](O)(C(=O)OC)[C@H](OC(C)=O)[C@]5(CC)C=CCN6CC[C@]43[C@@H]65)C2)C1 [VINBLASTINE]	>134	0.003	–	1.1	> 375	Active	–	–
Cc1nc(N)nc2c1c(CCc1ccccc1Cl)cn2Cc1ccccc1	0.55	15	20	0.75	11	inactive	Not Active	inactive
COc1cc(CCc2cn(Cc3ccccc3)c3nc(N)nc(C)c23)c(OC)c(OC)c1	0.66	63	50	1.26	33	inactive	Active	Active
COc1ccc(CCc2cn(Cc3ccccc3)c3nc(N)nc(C)c23)cc1OC	0.29	7	17	0.41	5	inactive	Not Active	inactive
COc1cc(CCc2cn(Cc3ccccc3)c3nc(N)nc(C)c23)cc(OC)c1OC	0.83	0.25	–	0.83	0.25	Active	Not Active	inactive
COc1ccc(CCc2cn(Cc3ccccc3)c3nc(N)nc(C)c23)c(OC)c1	0.35	12	17	0.71	6	inactive	Not Active	Active
COc1ccccc1CCc1cn(Cc2ccccc2)c2nc(N)nc(C)c12	1.17	2.6	–	1.13	2.7	–	Not Active	Active
COc1cc(CCc2cn(Cc3ccccc3)c3nc(N)nc(C)c23)cc(OC)c1	0.48	17	25	0.68	12	inactive	Active	inactive
CC(=O)O[C@H]1C(=O)[C@@]2(C)[C@H]([C@H](OC(=O)c3ccccc3)[C@]3(O)C[C@H](OC(=O)[C@H](O)[C@@H](NC(=O)c4ccccc4)c4ccccc4)C(C)=C1C3(C)C)[C@]1(OC(C)=O)CO[C@@H]1C[C@@H]2O [PACLITAXEL]	1080	0.0028	–	1.1	2.7	inactive	–	–

Source: ChEMBL document CHEMBL1806466, “2-Amino-4-methyl-5-phenylethyl substituted-7-N-benzyl-pyrrolo[2,3-d]pyrimidines as novel antitumor antimitotic agents that also reverse tumor resistance” (Bioorg Med Chem, 2011)
